Assay results: ChEMBL document CHEMBL2177013, “Synthesis and biological evaluation of tylophorine-derived dibenzoquinolines as orally active agents: exploration of the role of tylophorine e ring on biological activity” (J Med Chem, 2012)
Active and inactive are the calls of the source.

Key:
[1] = Oral bioavailability in Sprague-Dawley rat at 3 mg/kg by HPLC-MS method; format: ADME, organism-based; details: in vivo
Method in brief: (§1)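 Male rats (330−380 g, 9−10 weeks), jugular vein cannula implanted 1 day before, fasted. 3 mg/kg given iv or orally (n = 3) in DMA/PEG400 30/70 v/v. Blood (150 μL) drawn at 0, 2, 5 (iv only), 15, 30 min and 1, 2, 4, 6, 8, 12, 24 h; plasma analysed by HPLC-MS; noncompartmental analysis.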

[2] = Tmax in Sprague-Dawley rat at 3 mg/kg, po by HPLC-MS method; format: ADME, organism-based; design: dose 3 mg/kg, route oral; details: in vivo; method in brief: as §1
[3] = Volume of distribution at steady state in Sprague-Dawley rat at 3 mg/kg, iv by HPLC-MS method; format: ADME, organism-based; design: dose 3 mg/kg, route intravenous; details: in vivo, read-out: Vdss; method in brief: as §1
[4] = Clearance in Sprague-Dawley rat at 3 mg/kg, iv by HPLC-MS method; format: ADME, organism-based; design: dose 3 mg/kg, route intravenous; details: in vivo; method in brief: as §1
[5] = Apparent elimination half life in Sprague-Dawley rat at 3 mg/kg, iv by HPLC-MS method; format: ADME, organism-based; design: dose 3 mg/kg, route intravenous; details: in vivo, read-out: betat1/2(app) (converted); method in brief: as §1
[6] = Solubility in DMA; format: physicochemical
Murine hepatitis virus [7] = assay: Antiviral activity against Murine hepatitis virus JHM infected in mouse DBT cells assessed as reduction in N-protein expression at 0.05 to 0.5 uM pre-treated 1 hr before virus infection and measured 24 hrs post infection by immunofluorescent assay; format: functional, organism-based
Method in brief: (§2)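 DBT cells (2.8 × 10⁵/well) seeded the day before infection in DMEM with 2% FBS. Compound added 1 h before MHV-JHM at MOI 0.005 (virus grown in BNL CL.2 cells). Cytopathic effect viewed by phase contrast and N protein by immunofluorescence at 24 hpi.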

Murine hepatitis virus [8] = assay: Antiviral activity against Murine hepatitis virus JHM infected in mouse DBT cells assessed as reduction in virus-induced cytopathic effect at 0.05 to 0.5 uM pre-treated 1 hr before virus infection and measured 24 hrs post infection by phase contrast microscopy; format: functional, organism-based; method in brief: as §2
[9] = system: Transmissible gastroenteritis virus; assay: Antiviral activity against Transmissible gastroenteritis virus infected in ST cells assessed as reduction in caspase-3 activation pre-treated before virus infection measured 16 hrs post virus infection by Western blotting; format: functional, organism-based
Method in brief: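 ST cells pretreated with compound, then infected with TGEV. Western blot for nucleocapsid (N) protein, caspase 3 (cleavage of procaspase 3) and GAPDH at 16 hpi. Representative of at least three independent experiments.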

RAW264.7 [10] = assay: Reduction in LPS/INFgamma-induced COX2 protein expression in mouse RAW264.7 cells incubated for 20 hrs by Western blotting; format: functional, cell-based
Method in brief: (§3)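 LPS/IFNγ-stimulated RAW264.7 cells treated with compound for 20 h. iNOS, COX-2 and GAPDH detected by Western blot; representative of at least three independent experiments.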

RAW264.7 [11] = assay: Reduction in LPS/INFgamma-induced iNOS protein expression in mouse RAW264.7 cells incubated for 20 hrs by Western blotting; format: functional, cell-based; method in brief: as §3
A549 [12] = assay: Induction of c-Jun protein accumulation in human A549 cells incubated for 24 hrs by Western blotting; format: functional, cell-based
NCI-H460 [13] = assay: Induction of c-Jun protein accumulation in human NCI-H460 cells incubated for 24 hrs by Western blotting; format: functional, cell-based
[14] = Cytotoxicity against mouse RAW264.7 cells; format: cell-based
Method in brief: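 RAW264.7 cells stimulated with LPS/IFNγ and compound-treated in parallel with the NO assay; CC50 taken as concentration giving 50% inhibition of cell growth. Mean of at least three experiments, each in duplicate.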

[15] = system: Transmissible gastroenteritis virus; assay: Antiviral activity against Transmissible gastroenteritis virus infected in ST cells pre-treated 2 hrs before virus infection measured 6 hrs post virus infection by immunofluorescent assay; format: functional, organism-based; details: Alphacoronavirus 1, ST
Method in brief: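 ST cells, with or without 2 h compound pretreatment (10 concentrations), infected with TGEV at MOI 10. Immunofluorescence with anti-spike and anti-nucleocapsid antibodies at 6 hpi. EC50 from dose–response curves, mean of at least three experiments, each in duplicate.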

[16] = Growth inhibition of human HONE1 cells; format: functional
Method in brief: (§4)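 Cells seeded per well: NUGC-3 4500, HONE-1 6000, MCF-7 6500, NCI-H460 2500, HepG2 10000, A549 5000; A549 grown in RPMI 1640 with 2 g/L NaHCO₃, 2 mM L-glutamine and 10% FBS. GI₅₀ = concentration giving 50% growth inhibition, mean of at least three experiments each in duplicate. Paclitaxel served as positive control.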

NUGC-3 = assay: Growth inhibition of human NUGC3 cells; format: functional; method in brief: as §4
NCI-H460 [17] = assay: Growth inhibition of human NCI-H460 cells; format: functional; method in brief: as §4
A549 [18] = assay: Growth inhibition of human A549 cells; format: functional; method in brief: as §4
HepG2 = assay: Growth inhibition of human HepG2 cells; format: functional; method in brief: as §4
Mus musculus [19] = assay: Toxicity in Nu-Foxn1'nu mouse assessed as effect on motor coordination at 10 mg/kg, po administered once daily on day 1 to 10, day 15 to 19 and day 22 to 26 measured during day 58 to 61 post dose by rotarod test; format: organism-based; design: dose 10 mg/kg, route oral; details: in vivo
Method in brief: (§5)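 Male nude mice already used in the A549 xenograft study (oral dosing, vehicle 25% DMA + 75% PEG400). Groups: vehicle (n = 8), 5 mg/kg (n = 7), 10 mg/kg (n = 8), plus untreated nontumor mice (n = 5). Rota-rod training on day 58, testing on days 59–61, rod accelerating 2 to 30 rpm over 300 s. Read-out was latency to fall, 300 s cutoff.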

Mus musculus [20] = assay: Toxicity in Nu-Foxn1'nu mouse assessed as effect on motor coordination at 5 mg/kg, po administered once daily on day 1 to 10, day 15 to 19 and day 22 to 26 measured during day 58 to 61 post dose by rotarod test; format: organism-based; design: dose 5 mg/kg, route oral; details: in vivo; method in brief: as §5
Rattus norvegicus [21] = assay: Antiinflammatory activity against Sprague-Dawley rat assessed as reduction in carrageenan-induced hind paw edema at 5 mg/kg, ip; format: functional; design: scale not given: the % may be the effect or the level left; details: route intraperitoneal
Method in brief: (§6)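 Female Sprague−Dawley rats (193−214 g, 8−9 weeks, n = 5) dosed ip 1 h before subplantar injection of 100 μL 1% carrageenan in saline into the left hind paw. Vehicle group received DMSO (100 μL); indomethacin served as positive control. Inhibition of 30% or more counted as significant.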

Rattus norvegicus [22] = assay: Antiinflammatory activity against Sprague-Dawley rat assessed as reduction in carrageenan-induced hind paw edema at 3 mg/kg, ip; format: functional; design: scale not given: the % may be the effect or the level left; details: route intraperitoneal; method in brief: as §6
A549 [23] = assay: Antitumor activity against human A549 cells xenografted in Nu-Foxn1'nu mouse assessed as reduction in tumor volume at 10 mg/kg, po administered once daily on day 1 to 10, day 15 to 19 and day 22 to 26; format: functional; design: scale not given: the % may be the effect or the level left
Method in brief: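 Four-week-old male nude mice received 10 million A549 cells sc in the right flank. At ~60 mm³ tumours, mice were randomised (n = 8) and dosed by oral gavage in 25% DMA + 75% PEG400. Volume = a×b²/2. T/C (%) computed from day 1 and day 60 volumes versus vehicle.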

CCN1Cc2c(c3ccc(OC)cc3c3cc(OC)c(OC)cc23)C(O)C1 (stereo not given)
bioavailability [1]: 63.5% | Tmax [2]: 18 min | Vd [3]: 2.7 L/kg | clearance [4]: 51.8 mL/min/kg | half-life [5]: 48 min | solubility [6]: soluble | Activity (Murine hepatitis virus [7]): Active | Activity (Murine hepatitis virus [8]): Active | Activity [9]: Active | Activity (RAW264.7 [10]): Active | Activity (RAW264.7 [11]): Active | Activity (A549 [12]): Active | Activity (NCI-H460 [13]): Active | CC50 [14]: 240 nM | EC50 [15]: 40 nM | GI50 [16]: 60 nM | GI50 (NUGC-3): 30 nM | GI50 (NCI-H460 [17]): 20 nM | GI50 (A549 [18]): 20 nM | GI50 (HepG2): 40 nM | Activity (Mus musculus [19]): Non-toxic | Activity (Mus musculus [20]): Non-toxic | Activity (Rattus norvegicus [21]): >60% | Activity (Rattus norvegicus [22]): >60% | Activity (A549 [23]): 61%
